Experimental data from different studies.
Each line is one published result; the experiments were not run side by side.
Matrix: plasma

| SMILES | species | route | dose | setting | half-life |
| --- | --- | --- | --- | --- | --- |
| CN1CCN(Cc2ccc(NC(=O)c3cncc(C#Cc4cnc(N)c5ncccc45)c3)cc2C(F)(F)F)CC1 | rat | intravenous | 2 mg/kg | – | 3.4 h |
| CCCCCn1cc(C(=O)Nc2cccc3ccccc23)c2ccccc21 | male Long-Evans rat | intraperitoneal | 3 mg/kg | – | 11.6 h |
| O=C(Nc1cccnn1)N1CCN([C@@H]2CCOc3cc(C(F)(F)F)ccc32)CC1 | male Sprague-Dawley rat | oral | 1 mg/kg | – | 5.5 h |
| [2H]C([2H])([2H])n1cc2cc(Nc3nc(=O)n(Cc4ncn(C)n4)c(=O)n3Cc3cc(F)c(F)cc3F)c(Cl)cc2n1 | male Sprague-Dawley rat | oral | 25 mg/kg | – | 3.39 h |
| Cc1ncc(C)n2nc(/C=C/c3nc(N4CCCC4)cc(N4CCOCC4)n3)nc12 | male Sprague-Dawley rat | oral | 0.3 mg/kg | – | 6 h |
| CCCC[C@@H]1NC(=O)[C@H](Cc2ccc(O)cc2)NC(=O)[C@@H]2CCCN2C(=O)[C@H](CC(=O)O)NC(=O)[C@H](C)NC(=O)[C@H](Cc2ccccc2)NC(=O)[C@@H]2CSCCC(=O)N3CN(CN(C3)C(=O)CCSC[C@H](NC(C)=O)C(=O)N[C@@H](CC(C)(C)C)C(=O)N[C@@H](CCC(=O)O)C(=O)N[C@@H](CCC(=O)O)C(=O)N[C@H](CCCCNC(=O)CCc3cn(CCOCCOCCOCCN(CCOCCOCCOCCC(=O)N[C@H]4CSCCC(=O)N5CN6CN(C5)C(=O)CCSC[C@H](NC(=O)[C@@H](CC(=O)O)NC(=O)[C@H](Cc5cccc7ccccc57)NC(=O)[C@@H]5CCCN5C4=O)C(=O)N[C@@H](CCSC)C(=O)N[C@@H](CCCCNC(=N)N)C(=O)N[C@@H](CC(=O)O)C(=O)N[C@@H](Cc4c[nH]c5ccccc45)C(=O)N[C@@H](CO)C(=O)N[C@@H]([C@@H](C)O)C(=O)N4CCC[C@H]4C(=O)N4C[C@H](O)C[C@H]4C(=O)N[C@@H](Cc4c[nH]c5ccccc45)C(=O)N[C@H](C(N)=O)CSCCC6=O)CCOCCOCCOCCn4cc(CCC(=O)NCCCC[C@H]5NC(=O)[C@H](CCC(=O)O)NC(=O)[C@H](CCC(=O)O)NC(=O)[C@H](CC(C)(C)C)NC(=O)[C@@H](NC(C)=O)CSCCC(=O)N6CN7CN(C6)C(=O)CCSC[C@H](NC(=O)[C@H](Cc6ccc(O)cc6)NC(=O)[C@@H]6CCCN6C5=O)C(=O)N[C@@H](Cc5ccccc5)C(=O)N[C@@H](C)C(=O)N[C@@H](CC(=O)O)C(=O)N5CCC[C@H]5C(=O)N[C@@H](Cc5ccc(O)cc5)C(=O)N[C@@H](CCCC)C(=O)N[C@H](C(N)=O)CSCCC7=O)nn4)nn3)C(=O)N3CCC[C@H]3C(=O)N[C@@H](Cc3ccc(O)cc3)C(=O)N2)C(=O)CCSC[C@@H](C(N)=O)NC1=O | rat | intravenous | 2 mg/kg | – | 2.1 h |
| CC(=O)N[C@@H](C)C(=O)N[C@H]1CSSC[C@@H](C(=O)O)NC(=O)[C@H](Cc2ccccc2)NC(=O)[C@@H]2CCCN2C(=O)[C@H](Cc2c[nH]c3ccccc23)NC(=O)[C@H](CC(C)C)NC(=O)[C@H](CC(C)C)NC(=O)[C@H](CC(=O)O)NC(=O)[C@H](Cc2ccccc2)NC(=O)[C@H](Cc2c[nH]cn2)NC(=O)[C@H]([C@@H](C)O)NC(=O)[C@H](Cc2ccccc2)NC1=O | male Sprague-Dawley rat | intravenous | – | – | 0.0303 h |
| [2H]C([2H])(c1cc(F)c(F)cc1F)n1c(=O)n(Cc2ncn(C)n2)c(=O)[nH]/c1=N\c1cc2cn(C)nc2cc1Cl | male Sprague-Dawley rat | oral | 25 mg/kg | – | 4.16 h |
| CCCC[C@@H]1NC(=O)[C@H](Cc2ccc(O)cc2)NC(=O)[C@@H]2CCCN2C(=O)[C@H](CC(=O)O)NC(=O)[C@H](C)NC(=O)[C@H](Cc2ccccc2)NC(=O)[C@@H]2CSCCC(=O)N3CN(CN(C3)C(=O)CCSC[C@H](NC(C)=O)C(=O)N[C@@H](CC(C)(C)C)C(=O)N3CCC[C@H]3C(=O)N[C@@H](CCC(=O)O)C(=O)N[C@H](CCCCNC(=O)CCc3cn(CCOCCOCCOCCN(CCOCCOCCOCCC(=O)N[C@H]4CSCCC(=O)N5CN6CN(C5)C(=O)CCSC[C@H](NC(=O)[C@@H](CC(=O)O)NC(=O)[C@H](Cc5cccc7ccccc57)NC(=O)[C@@H]5CCCN5C4=O)C(=O)N[C@@H](CCSC)C(=O)N[C@@H](CCCCNC(=N)N)C(=O)N[C@@H](CC(=O)O)C(=O)N[C@@H](Cc4c[nH]c5ccccc45)C(=O)N[C@@H](CO)C(=O)N[C@@H]([C@@H](C)O)C(=O)N4CCC[C@H]4C(=O)N4C[C@H](O)C[C@H]4C(=O)N[C@@H](Cc4c[nH]c5ccccc45)C(=O)N[C@H](C(N)=O)CSCCC6=O)CCOCCOCCOCCn4cc(CCC(=O)NCCCC[C@H]5NC(=O)[C@H](CCC(=O)O)NC(=O)[C@@H]6CCCN6C(=O)[C@H](CC(C)(C)C)NC(=O)[C@@H](NC(C)=O)CSCCC(=O)N6CN7CN(C6)C(=O)CCSC[C@H](NC(=O)[C@H](Cc6ccc(O)cc6)NC(=O)[C@@H]6CCCN6C5=O)C(=O)N[C@@H](Cc5ccccc5)C(=O)N[C@@H](C)C(=O)N[C@@H](CC(=O)O)C(=O)N5CCC[C@H]5C(=O)N[C@@H](Cc5ccc(O)cc5)C(=O)N[C@@H](CCCC)C(=O)N[C@H](C(N)=O)CSCCC7=O)nn4)nn3)C(=O)N3CCC[C@H]3C(=O)N[C@@H](Cc3ccc(O)cc3)C(=O)N2)C(=O)CCSC[C@@H](C(N)=O)NC1=O | rat | intravenous | 2 mg/kg | – | 3.1 h |
| COC(=O)C(NC(=O)c1cn(CCCCCF)c2ccccc12)C(C)(C)C (stereo not shown) | male Sprague-Dawley rat | subcutaneous | 50 µg/kg | – | 6.89 h |
| O=C([O-])C(=O)[O-].[NH-][C@@H]1CCCC[C@H]1[NH-].[Pt+4] (relative stereo) | rat | intravenous | 5 mg/kg | – | 3.1 h |
| Cl.Cl.O=C(CCN1CCCCC1)c1ccc(-c2ccc(C(=O)CCN3CCCCC3)cc2)cc1 | Sprague-Dawley rat | intravenous | 5 mg/kg | – | 0.08 h |
| CSCC[C@H](NC(=O)COCCOCCNC(=O)COCCOCCNC(=O)CC[C@H](NC(=O)CCCCCCCCCCCCCCCCC(=O)O)C(=O)O)C(=O)N[C@H]1CSSC[C@@H](C(=O)NCC(=O)N[C@@H](CO)C(=O)NCC(=O)N[C@@H](CO)C(=O)N[C@@H](CC(=O)O)C(=O)N[C@@H](Cc2ccc(O)cc2)C(=O)N[C@@H](CCCCN)C(=O)N[C@@H](CC(=O)O)C(=O)N[C@@H](CC(=O)O)C(=O)N[C@@H](CC(=O)O)C(=O)N[C@@H](CC(=O)O)C(=O)N[C@@H](CCCCN)C(N)=O)NC(=O)[C@H](Cc2ccccc2)NC(=O)[C@@H]2CCCN2C(=O)[C@H](Cc2c[nH]c3ccccc23)NC(=O)[C@H](CC(C)C)NC(=O)[C@H](CCSC)NC(=O)[C@H](Cc2c[nH]cn2)NC(=O)[C@H](Cc2ccccc2)NC(=O)[C@H](Cc2c[nH]cn2)NC(=O)[C@H]([C@@H](C)O)NC(=O)[C@H](Cc2ccccc2)NC1=O | male Sprague-Dawley rat | intravenous | – | – | 10.7 h |
| N=c1c2c(-c3ccccc3)c(-c3ccccc3)n(Cc3ccccc3)c2ncn1[C@H]1CC[C@H](O)CC1 | male Sprague-Dawley rat | intravenous | 2 mg/kg | single dose | 8.9 h |
| Cn1cnc(Cn2c(=O)[nH]/c(=N\c3cc4cn(C)nc4cc3Cl)n(Cc3cc(F)c(F)cc3F)c2=O)n1 | male Sprague-Dawley rat | oral | 25 mg/kg | – | 3.86 h |
| CCN1CC2(CCN(CCc3cc(F)ccc3F)CC2)O[C@H](C)C1=O | Wistar rat | intraperitoneal | 3 mg/kg | single dose | 0.333 h |
